Data as given in ChEMBL document CHEMBL1158372, “Design, synthesis, and biological evaluation of novel triazole derivatives as inhibitors of cytochrome P450 14alpha-demethylase” (2009).
Converted amounts (≈) assume the structure as drawn.

How the values were obtained:
Assay type in all cases: functional
[1] = system: Nannizzia gypsea; experiment: Antifungal activity against Microsporum gypseum by micro-broth dilution method
Summary of the method: (§1)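 Broth microdilution in 96-well plates following the NCCLS method. DMSO solutions of test agents were serially diluted in growth medium, inoculated, and incubated at 35 °C. MIC80 is the first well showing roughly 80% growth reduction versus the drug-free control. C. albicans ATCC76615 and Cry. neoformans ATCC32609 served as quality-control strains. Each test was done three times; the mean of replicates is reported.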

[2] = system: Trichophyton rubrum; experiment: Antifungal activity against Trichophyton rubrum by micro-broth dilution method; summary of the method: as §1
[3] = system: Candida albicans; experiment: Antifungal activity against Candida albicans ATCC 76615 after 24 hrs by micro-broth dilution method; conditions: ATCC 76615, 24 h
Summary of the method: (§2)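 NCCLS (M27-A2) broth microdilution in 96-well format. Compounds in DMSO, serially diluted in growth medium, inoculated, incubated at 35 °C, and read at 24 h (C. albicans ATCC76615) or 72 h (Cry. neoformans ATCC32609). MIC80 is the first well with about 80% less growth than the drug-free well. Three independent runs per agent; the mean of replicates is reported.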

[4] = system: Aspergillus fumigatus; experiment: Antifungal activity against Aspergillus fumigatus by micro-broth dilution method; summary of the method: as §1
[5] = system: Cryptococcus neoformans; experiment: Antifungal activity against Cryptococcus neoformans ATCC 32609 after 72 hrs by micro-broth dilution method; conditions: ATCC 32609, 72 h; summary of the method: as §2
[6] = system: Candida parapsilosis; experiment: Antifungal activity against Candida parapsilosis by micro-broth dilution method; conditions: Lodderomyces parapsilosis; summary of the method: as §1
[7] = system: Candida tropicalis; experiment: Antifungal activity against Candida tropicalis by micro-broth dilution method; summary of the method: as §1
[8] = system: Pichia kudriavzevii; experiment: Antifungal activity against Candida krusei by micro-broth dilution method; summary of the method: as §1

| Compound | MIC80 [1] [µg/mL] | MIC80 [2] [µg/mL] | MIC80 [3] [µg/mL] | MIC80 [4] [µg/mL] | MIC80 [5] [µg/mL] | MIC80 [6] [µg/mL] | MIC80 [7] [µg/mL] | MIC80 [8] [µg/mL] |
| --- | --- | --- | --- | --- | --- | --- | --- | --- |
| OC(Cn1cncn1)(Cn1cncn1)c1ccc(F)cc1F [FLUCONAZOLE] | 0.25 (≈ 0.816 µM) | 4 (≈ 13.1 µM) | 0.5 (≈ 1.63 µM) | > 64 | 1 (≈ 3.27 µM) | 1 (≈ 3.27 µM) | 1 (≈ 3.27 µM) | 4 (≈ 13.1 µM) |
| CCC(C)n1ncn(-c2ccc(N3CCN(c4ccc(OCC5COC(Cn6cncn6)(c6ccc(Cl)cc6Cl)O5)cc4)CC3)cc2)c1=O (centres undefined) [ITRACONAZOLE] | 0.0625 (≈ 0.0886 µM) | 0.125 (≈ 0.177 µM) | 0.0625 (≈ 0.0886 µM) | 0.5 (≈ 0.709 µM) | 0.125 (≈ 0.177 µM) | 0.125 (≈ 0.177 µM) | 0.125 (≈ 0.177 µM) | 0.5 (≈ 0.709 µM) |
| C=CCN(Cc1cccc(F)c1)CC(O)(Cn1cncn1)c1ccc(F)cc1F (centres undefined) | 0.0156 (≈ 0.0388 µM) | 0.25 (≈ 0.621 µM) | 0.0156 (≈ 0.0388 µM) | > 64 | 0.0625 (≈ 0.155 µM) | 0.0625 (≈ 0.155 µM) | 0.0625 (≈ 0.155 µM) | 0.0625 (≈ 0.155 µM) |
| C=CCN(Cc1ccc(C(=O)Oc2cccc([N+](=O)[O-])c2)cc1)CC(O)(Cn1cncn1)c1ccc(F)cc1F (centres undefined) | 1 (≈ 1.82 µM) | 4 (≈ 7.28 µM) | 0.25 (≈ 0.455 µM) | > 64 | 1 (≈ 1.82 µM) | 0.25 (≈ 0.455 µM) | 0.0625 (≈ 0.114 µM) | 4 (≈ 7.28 µM) |
| C[C@@H](c1ncncc1F)[C@](O)(Cn1cncn1)c1ccc(F)cc1F [VORICONAZOLE] | 0.0039 (≈ 0.0112 µM) | 0.0625 (≈ 0.179 µM) | 0.0156 (≈ 0.0447 µM) | 0.25 (≈ 0.716 µM) | 0.0156 (≈ 0.0447 µM) | 0.0039 (≈ 0.0112 µM) | 0.0039 (≈ 0.0112 µM) | 0.0625 (≈ 0.179 µM) |
| C=CCN(Cc1ccccc1C)CC(O)(Cn1cncn1)c1ccc(F)cc1F (centres undefined) | 0.0039 (≈ 0.00979 µM) | 0.0625 (≈ 0.157 µM) | 0.0156 (≈ 0.0392 µM) | > 64 | 0.0625 (≈ 0.157 µM) | 0.0625 (≈ 0.157 µM) | 0.0625 (≈ 0.157 µM) | 0.0625 (≈ 0.157 µM) |
| C=CCN(Cc1ccc(C(=O)Oc2ccccc2)cc1)CC(O)(Cn1cncn1)c1ccc(F)cc1F (centres undefined) | 1 (≈ 1.98 µM) | 16 (≈ 31.7 µM) | 1 (≈ 1.98 µM) | > 64 | 1 (≈ 1.98 µM) | 1 (≈ 1.98 µM) | 1 (≈ 1.98 µM) | 1 (≈ 1.98 µM) |
| C=CCN(Cc1ccc(C(=O)OC)cc1)CC(O)(Cn1cncn1)c1ccc(F)cc1F (centres undefined) | 0.0156 (≈ 0.0353 µM) | 0.25 (≈ 0.565 µM) | 0.0625 (≈ 0.141 µM) | > 64 | 0.25 (≈ 0.565 µM) | 0.25 (≈ 0.565 µM) | 0.0625 (≈ 0.141 µM) | 0.0625 (≈ 0.141 µM) |
| C=CCN(Cc1cccc(Cl)c1)CC(O)(Cn1cncn1)c1ccc(F)cc1F (centres undefined) | 0.0625 (≈ 0.149 µM) | 1 (≈ 2.39 µM) | 0.0156 (≈ 0.0372 µM) | > 64 | 0.25 (≈ 0.597 µM) | 0.25 (≈ 0.597 µM) | 0.0625 (≈ 0.149 µM) | 0.0625 (≈ 0.149 µM) |
| C=CCN(Cc1ccc(Br)cc1)CC(O)(Cn1cncn1)c1ccc(F)cc1F (centres undefined) | 0.0625 (≈ 0.135 µM) | 0.25 (≈ 0.54 µM) | 0.0625 (≈ 0.135 µM) | 4 (≈ 8.63 µM) | 0.25 (≈ 0.54 µM) | 0.25 (≈ 0.54 µM) | 0.25 (≈ 0.54 µM) | 0.0625 (≈ 0.135 µM) |
| C=CCN(Cc1ccccc1F)CC(O)(Cn1cncn1)c1ccc(F)cc1F (centres undefined) | 0.0039 (≈ 0.00969 µM) | 0.25 (≈ 0.621 µM) | 0.0039 (≈ 0.00969 µM) | > 64 | 0.0625 (≈ 0.155 µM) | 0.0156 (≈ 0.0388 µM) | 0.0625 (≈ 0.155 µM) | 0.0156 (≈ 0.0388 µM) |
| C=CCN(Cc1ccccc1Br)CC(O)(Cn1cncn1)c1ccc(F)cc1F (centres undefined) | 0.0156 (≈ 0.0337 µM) | 0.25 (≈ 0.54 µM) | 0.0625 (≈ 0.135 µM) | > 64 | 0.25 (≈ 0.54 µM) | 0.25 (≈ 0.54 µM) | 0.0625 (≈ 0.135 µM) | 0.25 (≈ 0.54 µM) |
| C=CCN(Cc1ccc(C(=O)OCC)cc1)CC(O)(Cn1cncn1)c1ccc(F)cc1F (centres undefined) | 0.25 (≈ 0.548 µM) | 0.25 (≈ 0.548 µM) | 0.0039 (≈ 0.00854 µM) | > 64 | 1 (≈ 2.19 µM) | 1 (≈ 2.19 µM) | 0.25 (≈ 0.548 µM) | 0.0625 (≈ 0.137 µM) |
| C=CCN(Cc1ccc(Cl)cc1Cl)CC(O)(Cn1cncn1)c1ccc(F)cc1F (centres undefined) | 1 (≈ 2.21 µM) | 1 (≈ 2.21 µM) | 1 (≈ 2.21 µM) | 16 (≈ 35.3 µM) | 1 (≈ 2.21 µM) | 0.25 (≈ 0.551 µM) | 0.25 (≈ 0.551 µM) | 0.25 (≈ 0.551 µM) |
| C[C@@H]1[C@H](O)[C@@H](C)/C=C/C=C/C=C/C=C/C=C/C=C/C=C/[C@H](O[C@@H]2O[C@H](C)[C@@H](O)[C@H](N)[C@@H]2O)C[C@@H]2O[C@](O)(C[C@@H](O)C[C@@H](O)[C@H](O)CC[C@@H](O)C[C@@H](O)CC(=O)O[C@H]1C)C[C@H](O)[C@H]2C(=O)O [AMPHOTERICIN B] | 2 (≈ 2.16 µM) | 2 (≈ 2.16 µM) | 2 (≈ 2.16 µM) | 64 (≈ 69.3 µM) | 2 (≈ 2.16 µM) | 2 (≈ 2.16 µM) | 2 (≈ 2.16 µM) | 2 (≈ 2.16 µM) |
| C=CCN(Cc1ccc([N+](=O)[O-])cc1)CC(O)(Cn1cncn1)c1ccc(F)cc1F (centres undefined) | 0.0156 (≈ 0.0363 µM) | 0.25 (≈ 0.582 µM) | 0.0156 (≈ 0.0363 µM) | > 64 | 0.25 (≈ 0.582 µM) | 0.0625 (≈ 0.146 µM) | 0.25 (≈ 0.582 µM) | 0.0625 (≈ 0.146 µM) |
| C=CCN(Cc1ccc(C(=O)Oc2ccc([N+](=O)[O-])cc2)cc1)CC(O)(Cn1cncn1)c1ccc(F)cc1F (centres undefined) | 0.25 (≈ 0.455 µM) | 4 (≈ 7.28 µM) | 0.25 (≈ 0.455 µM) | > 64 | 1 (≈ 1.82 µM) | 1 (≈ 1.82 µM) | 1 (≈ 1.82 µM) | 1 (≈ 1.82 µM) |
| C=CCN(Cc1ccc(C(=O)Oc2ccc(Cl)cc2)cc1)CC(O)(Cn1cncn1)c1ccc(F)cc1F (centres undefined) | 0.25 (≈ 0.464 µM) | 4 (≈ 7.42 µM) | 1 (≈ 1.86 µM) | > 64 | 16 (≈ 29.7 µM) | 1 (≈ 1.86 µM) | 4 (≈ 7.42 µM) | 4 (≈ 7.42 µM) |
